Laboratory results as given in ChEMBL document CHEMBL2157935, “Synthesis and properties of cationic 2'-O-[N-(4-aminobutyl)carbamoyl] modified oligonucleotides” (Bioorg Med Chem Lett, 2012).

Experiments:
[1] = test system: Nucleic Acid; experiment: Binding affinity to RNA 3'-CAUGGAAAGGCC-5' assessed as change in melting temperature; format: nucleic-acid assay
[2] = test system: Nucleic Acid; experiment: Binding affinity to RNA 3'-CAUGGAAAGGCC-5' assessed as melting temperature; format: nucleic-acid assay
[3] = Chemical stability in presence of snake venom phosphodiesterase at 50 uM and pH 8.4; format: physicochemical; settings: buffer
Method in brief: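 Oligonucleotides (50 μM) incubated at 37 °C in 50 mM Tris-HCl (pH 8.5) with 72 mM NaCl, 14 mM MgCl2 and 2.5 × 10^-4 U/ml snake venom phosphodiesterase; hydrolysis followed over time.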

[4] = test system: Nucleic Acid; experiment: Binding affinity to RNA 3'-CAUGGGAAGGCC-5' assessed as melting temperature; format: nucleic-acid assay
[5] = test system: Nucleic Acid; experiment: Binding affinity to RNA 3'-CAUGGUAAGGCC-5' assessed as melting temperature; format: nucleic-acid assay
[6] = test system: Nucleic Acid; experiment: Binding affinity to RNA 3'-CAUGGCAAGGCC-5' assessed as melting temperature; format: nucleic-acid assay

ΔTm [1] [°C]	Tm [2] [°C]	Tm [4] [°C]	Tm [5] [°C]	Tm [6] [°C]	SMILES	Stability [3]
		63	58	57	CO[C@@H]1[C@H](OP(=O)(O)OC[C@H]2O[C@@H](n3ccc(=O)[nH]c3=O)[C@H](OC)[C@@H]2OP(=O)(O)OC[C@H]2O[C@@H](n3ccc(=O)[nH]c3=O)[C@H](OC)[C@@H]2OP(=O)(O)OC[C@H]2O[C@@H](n3ccc(=O)[nH]c3=O)[C@H](OC)[C@@H]2OP(=O)(O)OC[C@H]2O[C@@H](n3ccc(N)nc3=O)[C@H](OC)[C@@H]2OP(=O)(O)OC[C@H]2O[C@@H](n3ccc(N)nc3=O)[C@H](OC)[C@@H]2OP(=O)(O)OC[C@H]2O[C@@H](n3cnc4c(=O)[nH]c(N)nc43)[C@H](OC)[C@@H]2OP(=O)(O)OC[C@H]2O[C@@H](n3cnc4c(=O)[nH]c(N)nc43)[C@H](OC)[C@@H]2O)[C@@H](COP(=O)(O)O[C@H]2[C@@H](OC)[C@H](n3ccc(N)nc3=O)O[C@@H]2COP(=O)(O)O[C@H]2[C@@H](OC)[C@H](n3cnc4c(N)ncnc43)O[C@@H]2COP(=O)(O)O[C@H]2[C@@H](OC)[C@H](n3ccc(=O)[nH]c3=O)O[C@@H]2COP(=O)(O)O[C@H]2[C@@H](OC)[C@H](n3cnc4c(=O)[nH]c(N)nc43)O[C@@H]2CO)O[C@H]1n1ccc(N)nc1=O	
	43				CO[C@@H]1[C@H](OP(=O)(O)OC[C@H]2O[C@@H](n3ccc(=O)[nH]c3=O)[C@H](OC(N)=O)[C@@H]2OP(=O)(O)OC[C@H]2O[C@@H](n3ccc(=O)[nH]c3=O)[C@H](OC)[C@@H]2OP(=O)(O)OC[C@H]2O[C@@H](n3ccc(=O)[nH]c3=O)[C@H](OC(N)=O)[C@@H]2OP(=O)(O)OC[C@H]2O[C@@H](n3ccc(N)nc3=O)[C@H](OC)[C@@H]2OP(=O)(O)OC[C@H]2O[C@@H](n3ccc(N)nc3=O)[C@H](OC)[C@@H]2OP(=O)(O)OC[C@H]2O[C@@H](n3cnc4c(=O)[nH]c(N)nc43)[C@H](OC)[C@@H]2OP(=O)(O)OC[C@H]2O[C@@H](n3cnc4c(=O)[nH]c(N)nc43)[C@H](OC)[C@@H]2O)[C@@H](COP(=O)(O)O[C@H]2[C@@H](OC)[C@H](n3ccc(N)nc3=O)O[C@@H]2COP(=O)(O)O[C@H]2[C@@H](OC)[C@H](n3cnc4c(N)ncnc43)O[C@@H]2COP(=O)(O)O[C@H]2[C@@H](OC)[C@H](n3ccc(=O)[nH]c3=O)O[C@@H]2COP(=O)(O)O[C@H]2[C@@H](OC)[C@H](n3cnc4c(=O)[nH]c(N)nc43)O[C@@H]2CO)O[C@H]1n1ccc(N)nc1=O	
	47				CO[C@@H]1[C@H](OP(=O)(O)OC[C@H]2O[C@@H](n3ccc(=O)[nH]c3=O)[C@H](OC)[C@@H]2OP(=O)(O)OC[C@H]2O[C@@H](n3ccc(=O)[nH]c3=O)[C@H](OC)[C@@H]2OP(=O)(O)OC[C@H]2O[C@@H](n3ccc(=O)[nH]c3=O)[C@H](OC(N)=O)[C@@H]2OP(=O)(O)OC[C@H]2O[C@@H](n3ccc(N)nc3=O)[C@H](OC)[C@@H]2OP(=O)(O)OC[C@H]2O[C@@H](n3ccc(N)nc3=O)[C@H](OC)[C@@H]2OP(=O)(O)OC[C@H]2O[C@@H](n3cnc4c(=O)[nH]c(N)nc43)[C@H](OC)[C@@H]2OP(=O)(O)OC[C@H]2O[C@@H](n3cnc4c(=O)[nH]c(N)nc43)[C@H](OC)[C@@H]2O)[C@@H](COP(=O)(O)O[C@H]2[C@@H](OC)[C@H](n3ccc(N)nc3=O)O[C@@H]2COP(=O)(O)O[C@H]2[C@@H](OC)[C@H](n3cnc4c(N)ncnc43)O[C@@H]2COP(=O)(O)O[C@H]2[C@@H](OC(N)=O)[C@H](n3ccc(=O)[nH]c3=O)O[C@@H]2COP(=O)(O)O[C@H]2[C@@H](OC)[C@H](n3cnc4c(=O)[nH]c(N)nc43)O[C@@H]2CO)O[C@H]1n1ccc(N)nc1=O	

The next lines start with the compound.

SMILES	ΔTm [1] [°C]	Tm [2] [°C]	Tm [4] [°C]	Tm [5] [°C]	Tm [6] [°C]	Stability [3]
CO[C@@H]1[C@H](OP(=O)(O)OC[C@H]2O[C@@H](n3ccc(=O)[nH]c3=O)[C@H](OC)[C@@H]2OP(=O)(O)OC[C@H]2O[C@@H](n3ccc(=O)[nH]c3=O)[C@H](OC)[C@@H]2OP(=O)(O)OC[C@H]2O[C@@H](n3ccc(=O)[nH]c3=O)[C@H](OC(=O)NCCCCN)[C@@H]2OP(=O)(O)OC[C@H]2O[C@@H](n3ccc(N)nc3=O)[C@H](OC)[C@@H]2OP(=O)(O)OC[C@H]2O[C@@H](n3ccc(N)nc3=O)[C@H](OC)[C@@H]2OP(=O)(O)OC[C@H]2O[C@@H](n3cnc4c(=O)[nH]c(N)nc43)[C@H](OC)[C@@H]2OP(=O)(O)OC[C@H]2O[C@@H](n3cnc4c(=O)[nH]c(N)nc43)[C@H](OC)[C@@H]2O)[C@@H](COP(=O)(O)O[C@H]2[C@@H](OC)[C@H](n3ccc(N)nc3=O)O[C@@H]2COP(=O)(O)O[C@H]2[C@@H](OC)[C@H](n3cnc4c(N)ncnc43)O[C@@H]2COP(=O)(O)O[C@H]2[C@@H](OC(=O)NCCCCN)[C@H](n3ccc(=O)[nH]c3=O)O[C@@H]2COP(=O)(O)O[C@H]2[C@@H](OC)[C@H](n3cnc4c(=O)[nH]c(N)nc43)O[C@@H]2CO)O[C@H]1n1ccc(N)nc1=O	14	61				
CO[C@@H]1[C@H](OP(=O)(O)OC[C@H]2O[C@@H](n3ccc(=O)[nH]c3=O)[C@H](OC(=O)NCCCCN)[C@@H]2OP(=O)(O)OC[C@H]2O[C@@H](n3ccc(=O)[nH]c3=O)[C@H](OC)[C@@H]2OP(=O)(O)OC[C@H]2O[C@@H](n3ccc(=O)[nH]c3=O)[C@H](OC(=O)NCCCCN)[C@@H]2OP(=O)(O)OC[C@H]2O[C@@H](n3ccc(N)nc3=O)[C@H](OC)[C@@H]2OP(=O)(O)OC[C@H]2O[C@@H](n3ccc(N)nc3=O)[C@H](OC)[C@@H]2OP(=O)(O)OC[C@H]2O[C@@H](n3cnc4c(=O)[nH]c(N)nc43)[C@H](OC)[C@@H]2OP(=O)(O)OC[C@H]2O[C@@H](n3cnc4c(=O)[nH]c(N)nc43)[C@H](OC)[C@@H]2O)[C@@H](COP(=O)(O)O[C@H]2[C@@H](OC)[C@H](n3ccc(N)nc3=O)O[C@@H]2COP(=O)(O)O[C@H]2[C@@H](OC)[C@H](n3cnc4c(N)ncnc43)O[C@@H]2COP(=O)(O)O[C@H]2[C@@H](OC)[C@H](n3ccc(=O)[nH]c3=O)O[C@@H]2COP(=O)(O)O[C@H]2[C@@H](OC)[C@H](n3cnc4c(=O)[nH]c(N)nc43)O[C@@H]2CO)O[C@H]1n1ccc(N)nc1=O	18	61				
Cc1cn([C@H]2C[C@H](O)[C@@H](COP(=O)(O)O[C@H]3[C@@H](OC(=O)NCCCCN)[C@H](n4ccc(=O)[nH]c4=O)O[C@@H]3COP(=O)(O)O[C@H]3[C@@H](OC(=O)NCCCCN)[C@H](n4ccc(=O)[nH]c4=O)O[C@@H]3CO)O2)c(=O)[nH]c1=O						Stable
CO[C@@H]1[C@H](OP(=O)(O)OC[C@H]2O[C@@H](n3ccc(=O)[nH]c3=O)[C@H](OC(=O)NCCCCN)[C@@H]2OP(=O)(O)OC[C@H]2O[C@@H](n3ccc(=O)[nH]c3=O)[C@H](OC)[C@@H]2OP(=O)(O)OC[C@H]2O[C@@H](n3ccc(=O)[nH]c3=O)[C@H](OC)[C@@H]2OP(=O)(O)OC[C@H]2O[C@@H](n3ccc(N)nc3=O)[C@H](OC)[C@@H]2OP(=O)(O)OC[C@H]2O[C@@H](n3ccc(N)nc3=O)[C@H](OC)[C@@H]2OP(=O)(O)OC[C@H]2O[C@@H](n3cnc4c(=O)[nH]c(N)nc43)[C@H](OC)[C@@H]2OP(=O)(O)OC[C@H]2O[C@@H](n3cnc4c(=O)[nH]c(N)nc43)[C@H](OC)[C@@H]2O)[C@@H](COP(=O)(O)O[C@H]2[C@@H](OC)[C@H](n3ccc(N)nc3=O)O[C@@H]2COP(=O)(O)O[C@H]2[C@@H](OC)[C@H](n3cnc4c(N)ncnc43)O[C@@H]2COP(=O)(O)O[C@H]2[C@@H](OC)[C@H](n3ccc(=O)[nH]c3=O)O[C@@H]2COP(=O)(O)O[C@H]2[C@@H](OC)[C@H](n3cnc4c(=O)[nH]c(N)nc43)O[C@@H]2CO)O[C@H]1n1ccc(N)nc1=O	4	69	68	59	57	
